In ChEMBL document CHEMBL2401625, “Synthesis and evaluation of pharmacological properties of some new xanthone derivatives with piperazine moiety” (Bioorg Med Chem Lett, 2013) one finds Activity, Ki and inhibition data, which are given here for 4 compounds.

The structures appear in SMILES notation. Active and inactive are the calls of the source. The rule behind the calls is not given here.

For series [1], the system named is Mus musculus. Description: Neurotoxicity in CF1 mouse assessed as minimal motor impairment at 30 mg/kg, ip after 4 hrs by rotorod test. To be noted: in vivo. It counts as toxicity, organism-based. Also on record: dose 30 mg/kg, route intraperitoneal. In a few lines: (§1)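 Rotarod neurotoxicity screen in mice dosed i.p. at 30, 100 or 300 mg/kg, read 0.5 or 4 h after dosing. The animal must stay on a rod rotating at 6 rpm without falling, measured 3 times within 1 min. A fall counts as minimal motor impairment. Result is recorded as impaired animals over animals used.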
For orientation: In the rotarod test animals must keep their balance on a rotating rod.

For series [2], the system named is Rattus norvegicus. Description: Neurotoxicity in Sprague-Dawley rat assessed as minimal motor impairment at 30 mg/kg, po after 4 hrs by rotorod test. To be noted: in vivo.
Series [3] deals with Rattus norvegicus. Description: Neurotoxicity in Sprague-Dawley rat assessed as minimal motor impairment at 30 mg/kg, po after 0.25 hrs by rotorod test. The note with it: in vivo.
Series [4] has as its system Rattus norvegicus. Briefly: Neurotoxicity in Sprague-Dawley rat assessed as minimal motor impairment at 30 mg/kg, po after 0.5 hrs by rotorod test. The note with it: in vivo.
Series [5] has as its system Rattus norvegicus. Briefly: Neurotoxicity in Sprague-Dawley rat assessed as minimal motor impairment at 30 mg/kg, po after 2 hrs by rotorod test. The note with it: in vivo.
For series [6], the system named is Mus musculus. Briefly: Neurotoxicity in CF1 mouse assessed as minimal motor impairment at 30 mg/kg, ip after 0.5 hrs by rotorod test. Also on record: dose 30 mg/kg, route intraperitoneal. The format is toxicity, organism-based. The note with it: in vivo. In a few lines: as §1
In series [7] the test system is Mus musculus. Briefly: Neurotoxicity in CF1 mouse assessed as minimal motor impairment at 300 mg/kg, ip after 0.5 hrs by rotorod test. It counts as toxicity, organism-based. On the set-up: dose 300 mg/kg, route intraperitoneal. The note with it: in vivo. In a few lines: as §1
Series [8] deals with Rattus norvegicus. Description: Neurotoxicity in Sprague-Dawley rat assessed as minimal motor impairment at 30 mg/kg, po after 1 hr by rotorod test. The note with it: in vivo.
The subject of series [9] is Mus musculus. Briefly: Neurotoxicity in CF1 mouse assessed as minimal motor impairment at 100 mg/kg, ip after 4 hrs by rotorod test. To be noted: in vivo. Also on record: dose 100 mg/kg, route intraperitoneal. The format is toxicity, organism-based. In a few lines:
as §1

In series [10] the target is T1, Adrenergic receptor alpha-1 (Rattus norvegicus, UniProt P15823+P23944+P43140).
T1 sequence (P15823 whole entry): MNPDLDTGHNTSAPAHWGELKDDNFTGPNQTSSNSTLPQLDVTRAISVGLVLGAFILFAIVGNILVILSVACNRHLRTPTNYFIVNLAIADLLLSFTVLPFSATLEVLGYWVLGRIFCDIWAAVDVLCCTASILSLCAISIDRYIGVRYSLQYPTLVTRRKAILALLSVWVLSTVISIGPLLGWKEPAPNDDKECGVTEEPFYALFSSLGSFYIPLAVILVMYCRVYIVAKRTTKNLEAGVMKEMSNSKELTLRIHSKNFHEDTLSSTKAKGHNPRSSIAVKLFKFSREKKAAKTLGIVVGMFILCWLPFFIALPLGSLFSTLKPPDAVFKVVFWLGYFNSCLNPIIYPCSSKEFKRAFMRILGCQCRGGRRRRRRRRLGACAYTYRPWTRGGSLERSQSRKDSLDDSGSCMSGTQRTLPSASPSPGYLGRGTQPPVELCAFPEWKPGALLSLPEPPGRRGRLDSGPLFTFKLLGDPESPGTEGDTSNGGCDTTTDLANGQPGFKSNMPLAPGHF
T1 sequence (P23944 whole entry): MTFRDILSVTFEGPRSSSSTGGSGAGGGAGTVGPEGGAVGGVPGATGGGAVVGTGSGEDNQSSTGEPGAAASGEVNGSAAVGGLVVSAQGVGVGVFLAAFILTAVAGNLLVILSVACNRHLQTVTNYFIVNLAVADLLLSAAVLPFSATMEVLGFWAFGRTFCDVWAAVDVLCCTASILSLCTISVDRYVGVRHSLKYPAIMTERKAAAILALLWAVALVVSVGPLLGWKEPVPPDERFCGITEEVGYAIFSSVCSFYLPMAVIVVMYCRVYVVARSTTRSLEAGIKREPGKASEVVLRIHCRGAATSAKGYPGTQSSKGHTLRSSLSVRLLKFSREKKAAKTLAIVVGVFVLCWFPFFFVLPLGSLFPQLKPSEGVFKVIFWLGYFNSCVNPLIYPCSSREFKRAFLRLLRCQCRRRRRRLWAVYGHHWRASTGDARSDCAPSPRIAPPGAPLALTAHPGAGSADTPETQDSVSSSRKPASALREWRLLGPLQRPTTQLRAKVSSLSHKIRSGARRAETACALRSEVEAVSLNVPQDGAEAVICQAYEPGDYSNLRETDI
T1 sequence (P43140 whole entry): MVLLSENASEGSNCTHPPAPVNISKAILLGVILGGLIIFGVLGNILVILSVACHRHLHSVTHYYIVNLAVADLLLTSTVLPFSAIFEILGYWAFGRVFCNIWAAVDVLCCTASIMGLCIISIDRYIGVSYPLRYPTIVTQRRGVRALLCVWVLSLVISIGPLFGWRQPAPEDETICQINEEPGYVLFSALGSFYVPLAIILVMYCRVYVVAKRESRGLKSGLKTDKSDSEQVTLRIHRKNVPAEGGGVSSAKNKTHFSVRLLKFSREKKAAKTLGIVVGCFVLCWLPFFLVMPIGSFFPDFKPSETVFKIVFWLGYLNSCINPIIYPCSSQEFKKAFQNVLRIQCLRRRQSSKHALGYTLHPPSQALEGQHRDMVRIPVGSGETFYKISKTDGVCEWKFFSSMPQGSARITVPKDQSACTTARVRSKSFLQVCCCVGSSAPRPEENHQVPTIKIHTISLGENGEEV
Description: Displacement of [3H]prazosin from alpha1-adrenergic receptor in rat cerebral cortex after 30 mins by scintillation counting. It counts as tissue-based. In a few lines: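 Radioligand binding on rat brain tissue membranes, run in 96-well format. [3H]prazosin was used for α1 (n = 2) and [3H]CGP-12177 for β1 (n = 2). Ki was calculated by the Cheng–Prusoff equation.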
In general terms: Displacement assays read how much labelled ligand stays bound in the presence of the test substance.

In series [11] the target is T2, 5-hydroxytryptamine receptor 1A (Homo sapiens, UniProt P08908).
T2 sequence (P08908 whole entry): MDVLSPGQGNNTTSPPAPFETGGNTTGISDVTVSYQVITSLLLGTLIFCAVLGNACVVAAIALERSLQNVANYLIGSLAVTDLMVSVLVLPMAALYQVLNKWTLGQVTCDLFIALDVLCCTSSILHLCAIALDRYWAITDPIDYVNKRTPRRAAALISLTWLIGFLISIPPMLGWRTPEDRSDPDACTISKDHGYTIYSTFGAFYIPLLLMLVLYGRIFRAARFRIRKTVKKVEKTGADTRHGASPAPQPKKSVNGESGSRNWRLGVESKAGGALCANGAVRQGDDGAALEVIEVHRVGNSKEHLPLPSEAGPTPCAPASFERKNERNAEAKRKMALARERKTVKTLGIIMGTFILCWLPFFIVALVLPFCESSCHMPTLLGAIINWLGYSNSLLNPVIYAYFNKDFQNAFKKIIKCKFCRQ
Briefly: Displacement of [3H]8-OH-DPAT from human 5HT1A receptor expressed in HEK293 cells after 1 hr. It counts as cell-based.

Series [12] has as its target 5-hydroxytryptamine receptor 7 (Homo sapiens, UniProt P34969). Description: Displacement of [3H]5-CT from human 5HT7b receptor expressed in HEK293 cells after 1 hr. It counts as cell-based.
The target in series [13] is 5-hydroxytryptamine receptor 6 (Homo sapiens, UniProt P50406). Briefly: Displacement of [3H]LSD from human 5HT6 receptor expressed in HEK293 cells after 1 hr. It counts as cell-based.
Chain of 5-hydroxytryptamine receptor 6 (P50406 whole entry): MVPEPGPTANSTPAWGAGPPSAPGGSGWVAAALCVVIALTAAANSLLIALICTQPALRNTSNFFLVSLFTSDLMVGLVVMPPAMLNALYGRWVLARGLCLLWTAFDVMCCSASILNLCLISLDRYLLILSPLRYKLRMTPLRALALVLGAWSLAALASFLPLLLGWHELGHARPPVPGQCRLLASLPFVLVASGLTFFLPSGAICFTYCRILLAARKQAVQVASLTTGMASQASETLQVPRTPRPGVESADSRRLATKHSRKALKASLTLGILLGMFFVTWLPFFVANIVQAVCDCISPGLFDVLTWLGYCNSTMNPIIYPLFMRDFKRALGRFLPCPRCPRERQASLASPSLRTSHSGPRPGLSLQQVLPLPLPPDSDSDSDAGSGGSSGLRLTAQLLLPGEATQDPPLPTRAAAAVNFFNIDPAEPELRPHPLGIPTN
The species named for series [14] is Rattus norvegicus. Description: Displacement of [3H]CGP-12177 from beta1-adrenergic receptor in rat cerebral cortex at 50 uM after 60 mins by scintillation counting. It counts as tissue-based.
The test system of series [15] is Mus musculus. Description: Neurotoxicity in CF1 mouse assessed as minimal motor impairment at 300 mg/kg, ip after 4 hrs by rotorod test. The format is toxicity, organism-based. On the set-up: dose 300 mg/kg, route intraperitoneal. The note with it: in vivo. In a few lines:
as §1

Chain of 5-hydroxytryptamine receptor 7 (P34969 whole entry): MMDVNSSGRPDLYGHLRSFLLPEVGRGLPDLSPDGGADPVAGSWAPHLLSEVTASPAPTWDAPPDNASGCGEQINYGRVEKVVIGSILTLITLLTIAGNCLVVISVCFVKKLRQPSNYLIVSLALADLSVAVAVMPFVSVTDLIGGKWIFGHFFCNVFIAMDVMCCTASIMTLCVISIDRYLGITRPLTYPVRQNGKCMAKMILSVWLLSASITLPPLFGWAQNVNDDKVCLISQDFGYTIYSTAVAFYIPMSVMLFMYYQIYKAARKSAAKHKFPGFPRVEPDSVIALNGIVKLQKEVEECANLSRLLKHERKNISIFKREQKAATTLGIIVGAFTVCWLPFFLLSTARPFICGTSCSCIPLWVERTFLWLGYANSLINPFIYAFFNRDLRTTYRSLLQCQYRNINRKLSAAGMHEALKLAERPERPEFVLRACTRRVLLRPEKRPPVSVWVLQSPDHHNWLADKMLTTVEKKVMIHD

Turning to `COc1ccc2c(=O)c3cc(CN4CCN(C)CC4)ccc3oc2c1`, the Activity result in the series with Mus musculus [1], with Rattus norvegicus [2], with Rattus norvegicus [3], in the series on Rattus norvegicus [4], in the series with Rattus norvegicus [5] and in the series on Mus musculus [6] was “Non-toxic” each time. Also, the figures for the Activity result in the series on Mus musculus [7], in the series on Rattus norvegicus [8] and in the series on Mus musculus [9] were “Toxic”, “Non-toxic” and “Non-toxic”, respectively.
Usually Ki stands for a dissociation constant, usually derived from enzyme kinetics or from competition with a known ligand. Lower therefore signals tighter binding. As for `COc1ccc2c(=O)c3cc(CN4CCN(Cc5ccccc5)CC4)ccc3oc2c1.Cl.Cl`, the Ki in series [10] was 0.31 µM; in series [11], 1.67 µM; in [12], 13.5 µM; in [13] it was 8.84 µM.
Turning to `CN1CCN(Cc2cccc3c(=O)c4ccc(Cl)cc4oc23)CC1.Cl.Cl.Cl`, the Ki came out at 0.65 µM in [10], 13.3 µM in [11], 10.5 µM in [12] and 19.5 µM in series [13]. The inhibition entry in the series filed under Rattus norvegicus [14] was “inactive”.
For the compound `COc1ccc2c(=O)c3cc(CN4CCN(c5ccccc5OC)CC4)ccc3oc2c1`, the Activity result with Mus musculus [1], with Mus musculus [15], in the series with Mus musculus [6], in the series on Mus musculus [7] and with Mus musculus [9] was “Non-toxic” each time.
